pIC50, pKd: −log10 of the molar value. Activity calls are given as the source filed them. The rule behind the calls is not given here.

Test [1] relates to Mycolicibacterium smegmatis. Nature of the test: Antibacterial activity against Mycolicibacterium smegmatis MC2 155 at 100 uM incubated for 24 hrs. It counts as functional, organism-based. A digest of the protocol: (§1)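 Single-concentration growth screen: 100 μM test compound with log-phase bacteria at about 5×10^5 cells/mL. Incubation 24 h at 37 °C. Growth read by OD600 and given as percent of untreated control. MRSA was grown in cation-adjusted Mueller–Hinton broth. M. smegmatis was grown in complete Middlebrook 7H9. Ampicillin and kanamycin served as positive controls.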

Test [2] relates to Klebsiella pneumoniae. Briefly: Bactericidal activity against Klebsiella pneumoniae ATCC 13883 assessed as reduction in CFU at 1 to 4 times MIC90 incubated for 24 hrs. It counts as functional, organism-based.
Test [3] concerns Klebsiella pneumoniae. Briefly: Antibacterial activity against Klebsiella pneumoniae ATCC 13883 incubated for 24 hrs by serial broth microdilution method. It counts as functional, organism-based. A digest of the protocol:
(§2)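 Log-phase cultures from four colonies grown overnight at 37 °C, inoculated at ~5×10^5 cells/mL in cation-adjusted Mueller–Hinton broth with serially diluted compound. Grown 24 h at 37 °C, then OD600 read. MIC50/MIC90 are the concentrations giving 50%/90% growth inhibition relative to drug-free controls. Two independent experiments in duplicate.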
A general note: In broth dilution the organism is exposed to a series of concentrations in liquid medium.

A further test relates to Streptococcus pneumoniae. Nature of the test: Antibacterial activity against Streptococcus pneumoniae ATCC 49619 at 100 uM incubated for 24 hrs. It counts as functional, organism-based. A digest of the protocol:
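Single 100 μM screen in MH medium with 3% defibrinated sheep blood at 37 °C under 5% CO2, ~5×10^5 cells/mL, 24 h.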

Test [4] relates to Mycobacterium tuberculosis. Briefly: Antibacterial activity against Mycobacterium tuberculosis ATCC 27294 at 100 uM incubated for 7 days. The test is classed as functional, organism-based.
In test [5] the target is T1, tRNA (guanine-N(1)-)-methyltransferase (Pseudomonas aeruginosa (strain ATCC 15692 / DSM 22644 / CIP 104116 / JCM14847 / LMG 12228 / 1C / PRS 101 / PAO1), UniProt Q9HXQ1).
T1 sequence (Q9HXQ1 whole entry): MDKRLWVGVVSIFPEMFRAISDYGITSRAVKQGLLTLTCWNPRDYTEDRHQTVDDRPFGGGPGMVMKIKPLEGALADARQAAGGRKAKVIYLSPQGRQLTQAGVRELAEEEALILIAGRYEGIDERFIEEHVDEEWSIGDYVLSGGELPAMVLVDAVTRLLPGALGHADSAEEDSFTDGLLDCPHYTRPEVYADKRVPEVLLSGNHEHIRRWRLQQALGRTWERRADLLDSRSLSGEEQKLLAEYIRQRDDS
Briefly: Inhibition of Pseudomonas aeruginosa tRNA (guanine(37)-N1)-methyltransferase (Leu5 to Asp25 residues) expressed in Escherichia coli BL21 (DE3) Rosetta T1R cells assessed as reduction in S-adenosyl-L-homocysteine production preincubated for 15 mins followed by 1.5 uM of tRNALeu(CAG) substrate and SAM addition and measured after 45 mins by MTase-Glo assay. A digest of the protocol: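 MTase-Glo luminescence assay. 8 nM TrmD preincubated 15 min at ambient temperature with serially diluted inhibitor (0–500 μM) in 50 mM Tris-HCl pH 8.0, 80 mM NaCl, 1 mM MgCl2, 0.5 mM DTT, 0.01% Triton X-100. Reaction with 2 μM SAM and tRNALeu(CAG), 45 min at 37 °C. Detection 30 min in the dark, SAH read against a standard curve. IC50 by nonlinear regression. Two independent experiments in duplicate.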

The next test relates to Staphylococcus aureus. Briefly: Antibacterial activity against methicillin-resistant Staphylococcus aureus ATCC 43300 at 100 uM incubated for 24 hrs. It counts as functional, organism-based. A digest of the protocol: as §1
The subject of a further test is Enterococcus faecalis. Briefly: Antibacterial activity against Enterococcus faecalis ATCC 51299 at 100 uM incubated for 24 hrs. It counts as functional, organism-based. The gist of the method: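 Single-concentration screen in brain heart infusion broth. Log-phase cells at ~5×10^5 cells/mL were grown with 100 μM compound for 24 h at 37 °C. Growth was read as OD600 and expressed as a percentage of untreated wells. DMSO and blank controls were included.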

For another test, the system named is Salmonella enteritidis. Nature of the test: Antibacterial activity against Salmonella enteritidis ATCC 13076 incubated for 24 hrs by serial broth microdilution method. It counts as functional. As to conditions: Salmonella enterica subsp. enterica serovar Enteritidis. The gist of the method:
as §2

Test [6] deals with T2, tRNA (guanine-N(1)-)-methyltransferase (Staphylococcus aureus (strain NCTC 8325 / PS 47), UniProt Q2FZ43).
T2 sequence (Q2FZ43 whole entry): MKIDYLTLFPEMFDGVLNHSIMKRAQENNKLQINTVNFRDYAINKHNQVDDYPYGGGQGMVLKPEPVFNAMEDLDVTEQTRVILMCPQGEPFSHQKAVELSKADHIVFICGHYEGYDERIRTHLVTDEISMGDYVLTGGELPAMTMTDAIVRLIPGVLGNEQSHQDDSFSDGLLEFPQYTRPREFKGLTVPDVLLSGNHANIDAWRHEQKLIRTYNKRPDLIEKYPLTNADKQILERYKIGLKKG
Nature of the test: Binding affinity to full length Staphylococcus aureus tRNA (guanine(37)-N1)-methyltransferase expressed in Escherichia coli BL21 (DE3) by surface plasmon resonance assay. The gist of the method: (§3)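 SPR at 25 °C. His-tagged TrmD (50 μg/mL) captured on an anti-His antibody surface (about 2200 RU), with a blank reference cell. Buffer: 50 mM Tris-HCl pH 8, 150 mM NaCl, 1 mM MgCl2, 1 mM DTT, 0.05% Tween-20. Analyte in 2-fold dilutions, injected lowest to highest at 30 μL/min, 30 s contact, 240 s dissociation. KD from steady-state affinity fit.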

Test [7] has as its target T3, tRNA (guanine-N(1)-)-methyltransferase (Mycobacterium tuberculosis (strain ATCC 25618 / H37Rv), UniProt P9WFY7).
T3 sequence (P9WFY7 whole entry): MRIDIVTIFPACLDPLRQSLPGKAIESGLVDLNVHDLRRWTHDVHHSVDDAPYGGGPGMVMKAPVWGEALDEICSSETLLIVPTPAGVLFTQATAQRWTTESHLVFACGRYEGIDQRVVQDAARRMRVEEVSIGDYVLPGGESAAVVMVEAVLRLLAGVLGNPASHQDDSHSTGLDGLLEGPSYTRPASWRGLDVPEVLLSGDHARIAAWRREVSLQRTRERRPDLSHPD
Nature of the test: Binding affinity to full length Mycobacterium tuberculosis tRNA (guanine(37)-N1)-methyltransferase expressed in Escherichia coli BL21 (DE3) by surface plasmon resonance assay. The gist of the method:
as §3

For test [8], the target named is T4, tRNA (guanine-N(1)-)-methyltransferase (Staphylococcus aureus (strain NCTC 8325 / PS 47)) (UniProt Q2FZ43).
T4 sequence (whole entry): T2 sequence (Q2FZ43 whole entry)
Nature of the test: Binding affinity to full length Staphylococcus aureus tRNA (guanine(37)-N1)-methyltransferase expressed in Escherichia coli BL21 (DE3) assessed as association rate constant by surface plasmon resonance assay. The gist of the method: as §3

Test [9] deals with T5, tRNA (guanine-N(1)-)-methyltransferase (Mycobacterium tuberculosis (strain ATCC 25618 / H37Rv)) (UniProt P9WFY7).
T5 sequence (whole entry): T3 sequence (P9WFY7 whole entry)
Nature of the test: Binding affinity to full length Mycobacterium tuberculosis tRNA (guanine(37)-N1)-methyltransferase expressed in Escherichia coli BL21 (DE3) assessed as association rate constant by surface plasmon resonance assay. A digest of the protocol:
as §3
A general note: In SPR one partner is held on a chip, and binding of the other changes the refractive index at the surface.

`CCCCCCCCCCNCc1ccc(CNC(=O)c2csc3nc[nH]c(=O)c23)cc1`: the outcome (in test [1]; with Streptococcus pneumoniae; in test [4]; in the test on Staphylococcus aureus; in the test with Enterococcus faecalis) was Active. Moreover, in the test on Klebsiella pneumoniae [2], the MBC99.9 entry was “inactive”. Also, the MIC50 entry with Klebsiella pneumoniae [3] and with Salmonella enteritidis was “inactive” each time. Further, the MIC90 entry in the test on Klebsiella pneumoniae [3] and in the test on Salmonella enteritidis was “inactive” each time. For the same compound, the pIC50 (as a rule, −log10 of the IC50, conventionally taken in molar units) in test [5] was 7.60.

Turning to `CCCCCCCCNCc1ccc(CNC(=O)c2csc3nc[nH]c(=O)c23)cc1`, the result (in test [1]; in the test with Streptococcus pneumoniae; in [4]; in the test on Staphylococcus aureus; in the test with Enterococcus faecalis) was Active. The MBC99.9 result in the test with Klebsiella pneumoniae [2] is “inactive”. Further, the MIC50 entry in the test on Klebsiella pneumoniae [3] and in the test with Salmonella enteritidis was “inactive” each time. Moreover, the MIC90 result in the test with Klebsiella pneumoniae [3] and in the test on Salmonella enteritidis was “inactive” throughout. Also, the pIC50 in test [5] is 7.62. For the same compound, the pKd (usually the negative decadic logarithm of the Kd, by convention in mol/L) is 5.51 in test [6] and 6.72 in [7]. Besides, the Ka was found to be 2.94e+06 M⁻¹ s⁻¹ in [8] and 645000 M⁻¹ s⁻¹ in [9].

In the case of `NC1CCN(Cc2ccc(CNC(=O)c3csc4nc[nH]c(=O)c34)cc2)CC1`, the result (in test [1]; in the test with Streptococcus pneumoniae; in [4]; with Staphylococcus aureus; in the test with Enterococcus faecalis) was inactive. Besides, the negative logarithm of the IC50 (pIC50) in test [5] is 6.74. The values for the pKd in test [6] and in test [7] were 4.56 and 4.98, respectively. For the same compound, the Ka amounted to 59900 M⁻¹ s⁻¹ in test [8] and 20100 M⁻¹ s⁻¹ in test [9].

Source of the values: ChEMBL document CHEMBL4373727, “Thienopyrimidinone Derivatives That Inhibit Bacterial tRNA (Guanine37-N1)-Methyltransferase (TrmD) by Restructuring the Active Site with a Tyrosine-Flipping Mechanism” (J Med Chem, 2019).
